According to ChEMBL document CHEMBL1125739, “A new class of HIV-1-specific 6-substituted acyclouridine derivatives: synthesis and anti-HIV-1 activity of 5- or 6-substituted analogues of 1-[(2-hydroxyethoxy)methyl]-6-(phenylthio)thymine (HEPT)” (J Med Chem, 1991):

Assays:
MT4 [1] = assay: Selectivity Index measured as the ratio of CC50 to that of EC50 values.
[2] = system: Human immunodeficiency virus; assay: Effective concentration required to achieve 50% protection of MT-4 cells against the cytopathic effect of HIV-1 (HTLV-IIIB).; type: functional, organism-based; conditions: Human immunodeficiency virus 1, MT4
Outline: (§1)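 MT-4 cells at 2.5×10^5 cells/mL infected with 1000 CCID50 of the named HIV strain, then plated at once over a range of compound concentrations. Incubation at 37 °C for 4 days or 5 days. Viable cells read by MTT. EC50 is the concentration giving 50% protection from virus-induced cytopathic effect.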

MT4 [3] = assay: Cytotoxic concentration required to reduce the viability of mock-infected MT-4 cells by 50%; type: functional; conditions: Homo sapiens
Outline: (§2)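 Mock-infected MT-4 cells at 2.5×10^5 cells/mL plated with various concentrations of compound, run in parallel with the antiviral assay. Viable cells counted by MTT after 4 days or 5 days at 37 °C. CC50 is the concentration that lowers viability by 50%.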

[4] = system: Human immunodeficiency virus; assay: Effective concentration required to achieve 50% protection of MT-4 cells against the cytopathic effect of HIV-2 ((LAV-2EHO strain) and determined on 4th day after virus infection.; type: functional, organism-based; conditions: Human immunodeficiency virus 1, MT4
Outline: as §1

[5] = system: Human immunodeficiency virus; assay: Effective concentration required to achieve 50% protection of MT-4 cells against the cytopathic effect of HIV-1 (HTLV-IIIRF strain) and determined on 4th day after virus infection.; type: functional, organism-based; conditions: Human immunodeficiency virus 1, MT4
Outline: as §1

[6] = system: Human immunodeficiency virus; assay: Cytotoxic concentration required to reduce the viability of mock-infected MT-4 cells (HIV-1 HTLV-IIIB strain) by 50% was determined on 4th day after virus infection.; type: functional; conditions: Human immunodeficiency virus 1, MT4
Outline: as §2

[7] = system: Human immunodeficiency virus; assay: Effective concentration required to achieve 50% protection of MT-4 cells against the cytopathic effect of HIV-1 (HTLV-IIIB strain) and determined on 4th day after virus infection.; type: functional, organism-based; conditions: Human immunodeficiency virus 1, MT4
Outline: as §1

[8] = system: Human immunodeficiency virus; assay: Effective concentration required to achieve 50% protection of MT-4 cells against the cytopathic effect of HIV-2 (LAV-2ROD strain) and determined on 4th day after virus infection.; type: functional, organism-based; conditions: Human immunodeficiency virus 1, MT4
Outline: as §1

Compound	EC50 [2] [µM]	Selectivity index (MT4 [1])	CC50 (MT4 [3]) [µM]	EC50 [4] [µM]	EC50 [5] [µM]	CC50 [6] [µM]	EC50 [7] [µM]	EC50 [8] [µM]
O=c1[nH]c(=O)n(COCCO)c(Sc2ccccc2)c1Sc1ccccc1	> 21	<1	21					
CSc1c(C)c(=O)[nH]c(=O)n1COCCO	> 250		> 250					
C=Cc1c(C)c(=O)[nH]c(=O)n1COCCO	> 250		> 250					
Cc1c(C(=O)c2ccccc2)n(COCCO)c(=O)[nH]c1=O	> 366	<1	366					
Cc1c(Nc2ccccc2)n(COCCO)c(=O)[nH]c1=O	> 327	<1	327					
Cc1c(Br)n(COCCO)c(=O)[nH]c1=O	> 180	<1	180					
Cc1c(Cl)n(COCCO)c(=O)[nH]c1=O	> 250		> 250					
Cc1c(NC2CCCCC2)n(COCCO)c(=O)[nH]c1=O	> 377	<1	337					
Cc1c(/C=C/c2ccccc2)n(COCCO)c(=O)[nH]c1=O	> 250		> 250					
C#Cc1c(Sc2ccccc2)n(COCCO)c(=O)[nH]c1=O	> 18	<1	18					
C/C=C/c1c(C)c(=O)[nH]c(=O)n1COCCO	> 250		> 250					
Cc1c(C(O)c2ccccc2)n(COCCO)c(=O)[nH]c1=O (centres undefined)	> 400	<1	400					
CC#Cc1c(C)c(=O)[nH]c(=O)n1COCCO	> 250		> 250					
Cc1c(SC(C)(C)C)n(COCCO)c(=O)[nH]c1=O	> 366	<1	366					
COc1c(C)c(=O)[nH]c(=O)n1COCCO	> 484	<1	484					
Cc1c(OC2CCCCC2)n(COCCO)c(=O)[nH]c1=O	> 400	<1	400					
Cc1c(Cc2ccccc2)n(COCCO)c(=O)[nH]c1=O	23	15	352					
CCSc1c(C)c(=O)[nH]c(=O)n1COCCO	> 250		> 250					
O=c1[nH]c(=O)n(COCCO)c(Sc2ccccc2)c1Cc1ccccc1	> 23	<1	23					
CC#Cc1c(Sc2ccccc2)n(COCCO)c(=O)[nH]c1=O	> 19	<1	19					
Cc1c(Sc2ccccc2)n(COCCO)c(=O)[nH]c1=O [HEPT]	7		740	> 250	8.1	> 500	6.5	> 250

Now from value to compound, other results behind:

EC50 [2] [µM]	Compound	Selectivity index (MT4 [1])	CC50 (MT4 [3]) [µM]	EC50 [4] [µM]	EC50 [5] [µM]	CC50 [6] [µM]	EC50 [7] [µM]	EC50 [8] [µM]
> 14	Cc1c(C#Cc2ccccc2)n(COCCO)c(=O)[nH]c1=O	<1	14					
8.2	Cc1c(SC2CCCCC2)n(COCCO)c(=O)[nH]c1=O	81	664	> 250	7.9	440	7.7	> 250
> 3.4	O=c1[nH]c(=O)n(COCCO)c(Sc2ccccc2)c1C#Cc1ccccc1	<1	3.4					
1.1	C=Cc1c(Sc2ccccc2)n(COCCO)c(=O)[nH]c1=O	69	76					
0.84	O=c1[nH]c(=O)n(COCCO)c(Sc2ccccc2)c1C=C(c1ccccc1)c1ccccc1	25	21					
3.6	O=c1[nH]c(=O)n(COCCO)c(Sc2ccccc2)c1I	5.6	20					
6	O=c1[nH]c(=O)n(COCCO)c(Sc2ccccc2)c1/C=C/c1ccccc1	16	95					
> 5.5	C#Cc1c(C)c(=O)[nH]c(=O)n1COCCO	<1	5.5					
6.3	Nc1ncnc2c1ncn2[C@H]1CC[C@@H](CO)O1	141	890					
85	Cc1c(Oc2ccccc2)n(COCCO)c(=O)[nH]c1=O	4.1	345					
130	CCCCSc1c(C)c(=O)[nH]c(=O)n1COCCO		> 250					
> 12	CC(C)C(=O)c1c(Sc2ccccc2)n(COCCO)c(=O)[nH]c1=O	<1	12					
> 13	O=C(c1ccccc1)c1c(Sc2ccccc2)n(COCCO)c(=O)[nH]c1=O	<1	13					
0.3	Nc1ccn([C@H]2CC[C@@H](CO)O2)c(=O)n1 [ZALCITABINE]	133	40					
0.016	Cc1cn([C@H]2C[C@H](N=[N+]=[N-])[C@@H](CO)O2)c(=O)[nH]c1=O [ZIDOVUDINE]	1250	20					
